T cruzi repl: blocks replication of Trypanosoma cruzi; T. cruzi beta-gal in NIH3T3, luminescence, 90 h; inhibition, % (test concentration not listed); 1.4% of 300,000 active;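 active = mean inhibition across valid replicates above about 55%, limit read from the data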;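 also: signal also drops with host cell toxicity which is not excluded here; 0% = plate median of DMSO wells and 100% = zero luminescence signal; higher percent means less beta-gal luminescence so fewer parasites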
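System: mouse NIH/3T3 fibroblasts infected with β-gal-expressing T. cruzi Tulahuen C4 / Input: NIH/3T3 cells, 5,000 per well / Buffer or medium: Low-serum DMEM with 2% FBS / Probe or stimulus: 5000 reporter trypomastigotes per well / Schedule: ≥90 h infection period, 3 h prior cell attachment / Measured by: GalScreen luminescence, 60 min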
Lmaj promast: Leishmania major promastigote growth inhibition; 9% of 200,000 active; Leishmania major promastigotes, resazurin fluorescence viability; AID 1063; inhibition, % at 10 µM; in the data active = inhibition above about 50%;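 also: promastigotes grown with compound for 44 hours at 28 °C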
Dynein transport: blocks dynein driven cargo transport along microtubules | 3617.4 mouse cells, GR-EGFP nuclear translocation imaging; test concentration mostly 20 µM; stimulated with dexamethasone, 1 µM; stronger effect = lower value | z-score, hits read low | 0.47% of 220,000 active;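 active = plate z-score of nuclear minus cytoplasmic receptor signal below a set negative limit, without overly bright fluorescence or cell loss, cut at about -3.5 in these data, passing the limit was not always enough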;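 also: z-score of nuclear minus cytoplasmic ring GR-EGFP intensity difference per well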
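Also added: dexamethasone, 1.0 µM final. Medium: tet-free, stripped-serum medium. Detection: fixed, Hoechst-stained cells imaged at 10x for EGFP. Read-out: nuclear-to-cytoplasmic GR-EGFP distribution per well. Times: induction 48 h, compound 1 h, agonist 30 min.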
CHOP UPR activ: apoptotic UPR (CHOP) activation. 0.34% of 330,000 active. AID 449763. CHO-CHOP luciferase reporter, luminescence; percent of tunicamycin response over DMSO baseline. activation, % at 10 µM;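 active = at 10 µM dose, activation of 40% or more, normalized to positive control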;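 also: 100% = tunicamycin at 10 µg/mL and 0% = DMSO alone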
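Test system: CHO CHOP reporter cells. Input: 500 CHO-CHOP cells per well. Medium: F12 with 10% FBS. Technique: luciferase luminescence. Measure: percent activation relative to tunicamycin control. Dosing: 10 µM compound, 0.5% DMSO. Timing: 16-18 h cell attachment, then 6 h compound exposure, 37 °C.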
CHOP inh: blocks CHOP induction under ER stress. AID 2732. CHO-K1 CHOP-promoter luciferase, tunicamycin-induced, 15-18 h. 3.8% of 220,000 active. inhibition, % at 10 µM;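 active = compounds that reduced the stress-induced luciferase reporter signal by more than about 70% of percent inhibition, limit read from the data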;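 also: 0% = tunicamycin plus vehicle and 100% = wells without tunicamycin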
UPR XBP1 act: activators of adaptive arm of unfolded protein response (XBP1); CHO-XBP1 luciferase reporter, IRE1-XBP1 UPR activation, luminescence; percent of tunicamycin response, DMSO as zero; activation, % at 20 µM; 0.33% of 330,000 active; AID 463104;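 active = versus positive control, 20 µM dose yields 30% or more activation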;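 also: 100% = tunicamycin at 10 µg/mL and 0% = DMSO only wells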
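Material: IRE1-XBP1 luciferase reporter CHO line / Quantity: one thousand reporter cells per well / Buffer or medium: F12 with 10% serum / Compound: 20 µM single concentration, DMSO 1% / Times: 6 h treatment, 37 °C / Detection: Steady-Glo luciferase glow luminescence, 10 min after reagent addition / Benchmarks: tunicamycin high, DMSO low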
* marks the source's active call; other numbers are inactive results. Many of the other results were omitted from the sample, so hits are more common in it than they were.

Screening C/C(=N\NC(=O)c1ccc(Cl)c(Cl)c1)c1ccc(Br)s1 returned T cruzi repl 70*, Lmaj promast 11, Dynein transport -0.9, CHOP UPR activ 15, CHOP inh 67 and UPR XBP1 act 10.
For Cc1ccc(CC2CC(=O)N(c3cc(Cl)ccn3)C2=O)cc1 (stereo not drawn) the results were T cruzi repl -9, Dynein transport 0.53, CHOP UPR activ -1, CHOP inh 3 and UPR XBP1 act 0.
`C=CCNC(=S)Nc1ccc2cn[nH]c2c1` gave T cruzi repl inconclusive, Dynein transport 0.19, CHOP UPR activ 1, CHOP inh 17 and UPR XBP1 act -1.
Screening COc1cc2c(cc1NC(=O)CSc1nc3ccccc3[nH]1)oc1ccccc12 returned T cruzi repl 32, Lmaj promast 35, Dynein transport -0.66, CHOP UPR activ -1, CHOP inh 95* and UPR XBP1 act -3.
`O=C1CC/C=C\C[C@@H](CC(=O)N(CCO)Cc2ccccc2)C(=O)N[C@H](Cc2c[nH]c3ccccc23)CO1` gave CHOP UPR activ -1 and UPR XBP1 act 0.
O=c1[nH]c(SCc2ccccc2Cl)nc2c1cnn2-c1ccccc1 was read as T cruzi repl 12, Lmaj promast -7, Dynein transport 0.28, CHOP UPR activ 0, CHOP inh 96* and UPR XBP1 act 7.
Screening COc1ccc(CCNc2ncnc3c2nnn3Cc2ccccc2)cc1OC returned T cruzi repl -2, CHOP UPR activ -1 and UPR XBP1 act 0.
`Cc1ccnc(SCC(=O)c2ccc(Br)cc2)c1C#N` gave T cruzi repl 74*, Lmaj promast 5, Dynein transport -0.75, CHOP UPR activ 5, CHOP inh 3 and UPR XBP1 act 1.
`CCOc1ccccc1Nc1nc2ccccc2n1C(C)C` gave T cruzi repl 16, Lmaj promast 83*, Dynein transport -1.1, CHOP UPR activ 2, CHOP inh 5 and UPR XBP1 act -2.
Screening CCOC(=O)N=Nc1c(O)n(CC(=O)OC)c2ccccc12 returned T cruzi repl -9, Lmaj promast 3, Dynein transport 2.4, CHOP UPR activ 2, CHOP inh 0 and UPR XBP1 act -3.
`COc1ccc2[nH]cc(CCn3ccc(O)c(C/C=C/c4ccccc4)c3=O)c2c1` gave T cruzi repl 37, Lmaj promast 100*, Dynein transport 1.9, CHOP UPR activ 1, CHOP inh 20 and UPR XBP1 act -2.
Screening CCN1/C(=C/C=C/c2sc3ccccc3[n+]2CC)Sc2ccccc21 returned T cruzi repl 49, CHOP UPR activ -7 and UPR XBP1 act -12.
`N/C(=N\OC(=O)c1ccccc1Cl)c1ccccc1` gave T cruzi repl 1, Lmaj promast 0, Dynein transport -0.09, CHOP UPR activ -4, CHOP inh 45 and UPR XBP1 act -4.
O=C(NCCC(=O)N(Cc1ccco1)Cc1cccs1)c1ccc([N+](=O)[O-])cc1 was read as CHOP UPR activ 0 and UPR XBP1 act -2.
Cc1cc(OCC(F)(F)C(F)(F)C(F)(F)C(F)(F)C(F)(F)C(F)F)nc(N)n1 was read as T cruzi repl -6, Lmaj promast -6, Dynein transport 0.46, CHOP UPR activ -1, CHOP inh 91* and UPR XBP1 act -2.
Screening Cc1[nH]c2ccccc2c1/C=N/Nc1nc(Nc2ccc(F)cc2)nc(N2CCOCC2)n1 returned Lmaj promast 99*, Dynein transport 0.13, CHOP UPR activ 34, CHOP inh 61 and UPR XBP1 act 10.
`Cc1cc(C)c(C(=O)/C=C/c2cccc3ccccc23)c(=O)[nH]1` gave T cruzi repl 21, Lmaj promast 100*, Dynein transport -1.5, CHOP UPR activ 5, CHOP inh -10 and UPR XBP1 act 2.
`OCCO` gave CHOP UPR activ -1 and UPR XBP1 act -2.
CCOc1cc(-c2sc(Nc3ccccc3)n[n+]2C)ccc1OC was read as T cruzi repl -12, CHOP UPR activ -3 and UPR XBP1 act -1.
`Cc1ccc(NC2=C(NC(=O)c3ccccc3)C(=O)c3ccccc3C2=O)cc1Cl` gave T cruzi repl -1, Lmaj promast 98*, Dynein transport -0.94, CHOP UPR activ 2, CHOP inh -65 and UPR XBP1 act -1.
For O=C1c2ccccc2C(=O)N1CCN1CCCCC1 the results were T cruzi repl -17, Lmaj promast -15, Dynein transport 1.5, CHOP UPR activ 2, CHOP inh 13 and UPR XBP1 act -2.
For COc1ccc(N2C(=O)CC(Sc3n[nH]c(-c4ccccc4)n3)C2=O)cc1 (stereo not drawn) the results were T cruzi repl -1, Dynein transport -0.34, CHOP UPR activ 4, CHOP inh -25 and UPR XBP1 act 0.
`O=C(Nc1ccc(OC(F)F)c(Cl)c1)C(c1ccccc1)c1ccccc1` gave T cruzi repl 60*, Lmaj promast 11, Dynein transport -0.022, CHOP UPR activ -3, CHOP inh 70* and UPR XBP1 act 0.
CCCCC[n+]1ccn(C2=C([O-])c3ccccc3C(=O)/C2=N\S(=O)(=O)c2ccccc2)c1 was read as T cruzi repl 1, Lmaj promast 91*, Dynein transport 0.45, CHOP UPR activ 0, CHOP inh -29 and UPR XBP1 act 0.
`Fc1c(F)c(-n2nnc3ccccc32)c(F)c(F)c1Cl` gave T cruzi repl -8, CHOP UPR activ -2 and UPR XBP1 act 14.
For COc1cccc(OC)c1OCCCN1CCC(Cc2ccccc2)CC1 the results were T cruzi repl 21, CHOP UPR activ -1 and UPR XBP1 act -3.
Screening Cc1ccc(S(=O)(=O)N(CC(=O)N=Nc2c(O)[nH]c3ccccc23)c2ccc(C)c(C)c2)cc1 returned Lmaj promast 96*, Dynein transport 0.34 and CHOP inh 23.
Screening Cc1noc(C)c1S(=O)(=O)N1CCC(C(=O)Nc2ccc(OC(F)(F)F)cc2)CC1 returned T cruzi repl 11, Lmaj promast 100*, Dynein transport -0.4, CHOP UPR activ -1, CHOP inh 68 and UPR XBP1 act -2.

High-throughput results (PubChem)
